ChEMBL document CHEMBL1124444, “Hydroxyacetophenone-derived antagonists of the peptidoleukotrienes” (1989)
Values belong to the compound of their own block, whether it stands above or below them.

What was measured:
[1] = species: Cavia porcellus; experiment: Percent inhibition of the leukotriene D4 (LTD4)-induced contraction of guinea pig tracheal spirals at 4 uM concentration; assay type: functional; conditions: Trachea
How it was run: (§1)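 Guinea pig tracheal spirals were split into paired sections in 10 mL baths of modified Krebs at 37 °C, gassed with 95% O₂/5% CO₂, under 2 g resting tension. After 60 min equilibration (washes every 15 min), reproducible contractions to 8 nM LTD₄ or 8 nM LTE₄ were obtained. Compound was added for 10 min, then agonist challenge repeated; percent inhibition is relative to the vehicle-treated paired section.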

[2] = system: Cavia porcellus; experiment: Compound (50 mg/kg, intraperitoneally) was tested in spontaneously breathing, conscious guinea pigs challenged with aerosolized LTD4 (30-min pretreatment); assay type: functional
[3] = species: Cavia porcellus; experiment: Inhibition of the leukotriene D4 (LTD4)-induced contraction of guinea pig tracheal spirals at 10 uM concentration; assay type: functional; conditions: Trachea; how it was run: as §1
[4] = species: Cavia porcellus; experiment: Percent inhibition of the leukotriene E4 (LTE4)-induced contraction of guinea pig tracheal spirals at 5 uM concentration; assay type: functional; conditions: Trachea; how it was run: as §1
[5] = species: Cavia porcellus; experiment: Percent inhibition of the leukotriene D4 (LTD4)-induced contraction of guinea pig tracheal spirals at 10 uM concentration; NS means data was not statistically significant.; assay type: functional; conditions: Trachea; how it was run: as §1
[6] = species: Cavia porcellus; experiment: Percent inhibition of the leukotriene D4 (LTD4)-induced contraction of guinea pig tracheal spirals at 100 uM concentration; assay type: functional; conditions: Trachea; how it was run: as §1
[7] = species: Cavia porcellus; experiment: Percent inhibition of the leukotriene E4 (LTE4)-induced contraction of guinea pig tracheal spirals at 10 uM concentration; NS means data was not statistically significant; assay type: functional; conditions: Trachea; how it was run: as §1
[8] = species: Cavia porcellus; experiment: Percent inhibition of the leukotriene D4 (LTD4)-induced contraction of guinea pig tracheal spirals at 5 uM concentration; assay type: functional; conditions: Trachea; how it was run: as §1
[9] = molecular target: T1, Cysteinyl leukotriene receptor 1 (Cavia porcellus) (UniProt Q2NNR5); experiment: Dissociation constant (KB) […] was evaluated in vitro in isolated guinea pig tracheal strips
T1 sequence (whole entry): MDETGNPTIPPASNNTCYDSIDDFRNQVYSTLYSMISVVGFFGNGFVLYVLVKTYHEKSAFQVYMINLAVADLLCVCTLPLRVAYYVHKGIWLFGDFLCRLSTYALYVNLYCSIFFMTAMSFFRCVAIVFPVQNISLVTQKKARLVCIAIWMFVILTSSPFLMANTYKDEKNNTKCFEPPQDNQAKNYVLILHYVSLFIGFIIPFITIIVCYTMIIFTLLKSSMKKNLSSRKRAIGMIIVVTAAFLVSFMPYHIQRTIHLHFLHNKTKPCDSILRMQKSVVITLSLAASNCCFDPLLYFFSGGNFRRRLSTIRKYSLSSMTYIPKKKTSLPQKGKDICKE

[10] = species: Cavia porcellus; experiment: Percent inhibition of the leukotriene E4 (LTE4)-induced contraction of guinea pig tracheal spirals at 1 uM concentration; conditions: Trachea
[11] = system: Cavia porcellus; experiment: Compound (50 mg/kg, intraperitoneally) was tested in spontaneously breathing, conscious guinea pigs challenged with aerosolized LTD4 (60-min pretreatment); assay type: functional
[12] = species: Cavia porcellus; experiment: Percent inhibition of the leukotriene D4 (LTD4)-induced contraction of guinea pig tracheal spirals at 10 uM concentration; NS meana data was not statistically significant; assay type: functional; conditions: Trachea; how it was run: as §1
[13] = species: Cavia porcellus; experiment: Percent inhibition of the leukotriene E4 (LTE4)-induced contraction of guinea pig tracheal spirals at 1 uM concentration; assay type: functional; conditions: Trachea; how it was run: as §1
[14] = species: Cavia porcellus; experiment: Percent inhibition of the leukotriene E4 (LTE4)-induced contraction of guinea pig tracheal spirals at 3.3 uM concentration; conditions: Trachea
[15] = species: Cavia porcellus; experiment: Percent inhibition of the leukotriene E4 (LTE4)-induced contraction of guinea pig tracheal spirals at 1 uM concentration; NS means data was not statistically significant; conditions: Trachea
[16] = species: Cavia porcellus; experiment: Percent inhibition of the leukotriene E4 (LTE4)-induced contraction of guinea pig tracheal spirals at 0.33 uM concentration; conditions: Trachea
[17] = species: Cavia porcellus; experiment: Percent inhibition of the leukotriene E4 (LTE4)-induced contraction of guinea pig tracheal spirals at 10 uM concentration; NS means data was not statistically significant.; assay type: functional; conditions: Trachea; how it was run: as §1
[18] = species: Cavia porcellus; experiment: Percent inhibition of the leukotriene E4 (LTE4)-induced contraction of guinea pig tracheal spirals at 50 uM concentration; assay type: functional; conditions: Trachea; how it was run: as §1
[19] = species: Cavia porcellus; experiment: Percent inhibition of the leukotriene D4 (LTD4)-induced contraction of guinea pig tracheal spirals at 10 uM concentration; NS means data was not statistically significant; assay type: functional; conditions: Trachea; how it was run: as §1
[20] = species: Cavia porcellus; experiment: Percent inhibition of the leukotriene E4 (LTE4)-induced contraction of guinea pig tracheal spirals at 10 uM concentration; assay type: functional; conditions: Trachea; how it was run: as §1
[21] = species: Cavia porcellus; experiment: Percent inhibition of the leukotriene E4 (LTE4)-induced contraction of guinea pig tracheal spirals at 50 uM concentration; NS means data was not statistically significant.; assay type: functional; conditions: Trachea; how it was run: as §1

Structure (SMILES): CCCc1c(OCc2ccc(C(=O)O)cc2OC)ccc2c(C)cc(=O)oc12
inhibition at 4 µM [1]: 44%
Protection [2]: 27%
inhibition at 10 µM [3]: 78%

Structure (SMILES): COc1cc(C(=O)O)ccc1COc1ccc(C(C)=O)c(O)c1C=C(C)C
inhibition at 5 µM [4]: 69%

Structure (SMILES): CCCc1c(OCCC[S+]([O-])CC(=O)O)ccc(C(C)=O)c1O (configuration not stated)
inhibition [5]: Not statistically significant

Structure (SMILES): CCCc1c(OCCCSCC(=O)O)ccc(C(C)=O)c1O
inhibition at 10 µM [3]: 62%
inhibition at 100 µM [6]: 100%

Structure (SMILES): CCCc1c(OCc2ccc(C(=O)O)cc2OC)ccc(C(=O)Oc2ccccc2)c1O
inhibition [7]: Not statistically significant

Structure (SMILES): C/C=C(\c1ccccc1)c1c(OCc2ccc(C(=O)O)cc2OC)ccc(C(C)=O)c1O
inhibition at 5 µM [8]: 24%

Kb [9]: 570 nM
Structure (SMILES): CCCc1c(OCc2ccc(/C=C/C(=O)O)cc2)ccc(C(C)=O)c1O
inhibition at 1 µM [10]: 48%
Protection [11]: 34%

Structure (SMILES): COc1cc(C(=O)O)ccc1COc1ccc(C(C)=O)c(O)c1
inhibition [12]: Not statistically significant

Structure (SMILES): COc1cc(C(=O)O)ccc1COc1ccc(C(C)=O)c(O)c1CC(C)C
inhibition at 1 µM [13]: 22%

Structure (SMILES): CCCc1c(OCc2ccc(-c3nn[nH]n3)cc2OC)ccc(C(C)=O)c1O
inhibition at 3.3 µM [14]: 45%
inhibition [15]: Not statistically significant

Kb [9]: 160 nM
Structure (SMILES): CCCc1c(OCc2cccc(NC(=O)c3ccccc3C(=O)O)c2)ccc(C(C)=O)c1O
inhibition at 0.33 µM [16]: 45%
inhibition at 1 µM [10]: 94%
Protection [11]: 9%

Structure (SMILES): CCCc1c(OCc2ccc(C(=O)O)cc2OC)ccc(C(=O)N(C)C)c1O
inhibition [17]: Not statistically significant
inhibition at 50 µM [18]: 84%

Kb [9]: 3180 nM
Structure (SMILES): CCCc1c(OCc2ccc(C(=O)O)cc2OC)ccc(C(=O)OC)c1O
inhibition at 5 µM [4]: 52%
Protection [11]: 29%

Kb [9]: 630 nM
Structure (SMILES): CCCc1c(OCc2cccc(/C=C/C(=O)O)c2)ccc(C(C)=O)c1O
inhibition at 4 µM [1]: 66%
Protection [2]: 19%
inhibition at 1 µM [10]: 41%

Structure (SMILES): COc1cc(C(=O)O)ccc1COc1ccc2c(C)cc(=O)oc2c1
inhibition [19]: Not statistically significant

Structure (SMILES): CCCN(Cc1ccc(C(=O)O)cc1OC)c1ccc(C(C)=O)c(O)c1
inhibition at 10 µM [20]: 24%
inhibition at 50 µM [18]: 35%

Structure (SMILES): CCCc1c(OCc2ccc(C(=O)O)cc2OC)ccc(C(=O)O)c1O
inhibition [21]: Not statistically significant

Structure (SMILES): CCCc1c(OCc2ccccc2C(=O)O)ccc(C(C)=O)c1O
inhibition at 100 µM [6]: 91%
inhibition [5]: Not statistically significant

Structure (SMILES): CCCc1c(OCc2cc(/C=C\C(=O)O)ccc2OC)ccc(C(C)=O)c1O
inhibition at 10 µM [3]: 28%
inhibition at 1 µM [10]: 14%
